Among the data in ChEMBL document CHEMBL1255398, “In vitro activities of eight antifungal drugs against 55 clinical isolates of Fonsecaea spp” (2010) are MIC50, MIC90 and MIC values, retold here.

Values after ≈ are worked out from the molar mass of the structure shown. Starred links: 1 amine or outer side, 2 acyl side, 3 side chain; linkers in the order of their positions; H or OH if unused. Positions of bridges follow the written chain, without caps; N, C: chain ends. Non-standard residues stand in square brackets, D forms with d. Residues, ends and D or L forms follow the SMILES beside them. *: point of attachment. pTerphenylCO(4''-OnC5H11) = CCCCCOc1ccc(-c2ccc(-c3ccc(C(=O)*)cc3)cc2)cc1; Orn(4R-OH,5R-OH) = O=C([C@H](C[C@@H](O)[C@@H](O)N[*:3])N[*:1])[*:2]; hTyr(3S-OH,4S-OH) = N[C@H](C(=O)O)[C@H](O)[C@@H](O)c1ccc(O)cc1; Pro(3S-OH,4S-Me) = C[C@H]1CN[C@H](C(=O)O)[C@H]1O; Hyp = O=C(O)[C@@H]1C[C@@H](O)CN1

What all share (type): functional
Assay [1] concerns Fonsecaea. Description: Antimicrobial activity against Fonsecaea isolates after 72 hrs by CLSI M38-A2 protocol method. A digest of the protocol:
(§1)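 Broth microdilution per CLSI M38-A2. Isolates grown on potato dextrose agar at 35°C for up to 7 days. Inocula were scraped into saline with 0.05% Tween 40, settled 3 to 5 min, and adjusted at 530 nm to 68 to 71% transmission (1.5 × 104 to 4 × 10^4 CFU/ml). Incubated 72 h at 35°C and read visually against drug-free control: MIC at 100% or ≥50% inhibition depending on drug, MEC microscopically by compact hyphae.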

Another assay deals with Fonsecaea pedrosoi. The experiment in a line: Antimicrobial activity against Fonsecaea pedrosoi isolates after 72 hrs by CLSI M38-A2 protocol method. A digest of the protocol:
as §1

A further assay deals with Fonsecaea monophora. Description: Antimicrobial activity against Fonsecaea monophora isolates after 72 hrs by CLSI M38-A2 protocol method. A digest of the protocol: as §1
Assay [2] relates to Fonsecaea. Description: Antimicrobial activity against Fonsecaea nubica isolates after 72 hrs by CLSI M38-A2 protocol method. Summed up:
as §1

`CC[C@@H]([C@H](C)O)n1ncn(-c2ccc(N3CCN(c4ccc(OC[C@@H]5CO[C@@](Cn6cncn6)(c6ccc(F)cc6F)C5)cc4)CC3)cc2)c1=O` [POSACONAZOLE]: the MIC50 in the assay on Fonsecaea [1] came to 0.031 µg/mL (≈ 0.0442 µM); against Fonsecaea pedrosoi, 0.063 µg/mL (≈ 0.0899 µM); in the assay with Fonsecaea monophora it was 0.031 µg/mL (≈ 0.0442 µM); in the assay on Fonsecaea [2], 0.031 µg/mL (≈ 0.0442 µM). Besides, the MIC90 against Fonsecaea [1], in the assay with Fonsecaea pedrosoi, with Fonsecaea monophora and in the assay on Fonsecaea [2] was 0.063 µg/mL (≈ 0.0899 µM) in each case. Also, the MIC against Fonsecaea [2] came out at 0.031 µg/mL (≈ 0.0442 µM).
Regarding `C[C@@H](c1ncncc1F)[C@](O)(Cn1cncn1)c1ccc(F)cc1F` [VORICONAZOLE], the MIC50 in the assay on Fonsecaea [1] was 0.25 µg/mL (≈ 0.716 µM); with Fonsecaea pedrosoi, 0.5 µg/mL (≈ 1.43 µM); in the assay on Fonsecaea monophora, 0.063 µg/mL (≈ 0.18 µM); with Fonsecaea [2], 0.25 µg/mL (≈ 0.716 µM). The MIC90 in the assay with Fonsecaea [1] came to 0.5 µg/mL (≈ 1.43 µM); against Fonsecaea pedrosoi, 0.5 µg/mL (≈ 1.43 µM); in the assay on Fonsecaea monophora, 0.125 µg/mL (≈ 0.358 µM); against Fonsecaea [2] it was 0.5 µg/mL (≈ 1.43 µM). The MIC with Fonsecaea [2] is 0.25 µg/mL (≈ 0.716 µM).
In the case of `C[C@@H]1[C@H](O)[C@@H](C)/C=C/C=C/C=C/C=C/C=C/C=C/C=C/[C@H](O[C@@H]2O[C@H](C)[C@@H](O)[C@H](N)[C@@H]2O)C[C@@H]2O[C@](O)(C[C@@H](O)C[C@@H](O)[C@H](O)CC[C@@H](O)C[C@@H](O)CC(=O)O[C@H]1C)C[C@H](O)[C@H]2C(=O)O` [AMPHOTERICIN B], the MIC50 with Fonsecaea [1], with Fonsecaea pedrosoi, in the assay with Fonsecaea monophora and against Fonsecaea [2] was 1 µg/mL (≈ 1.08 µM) in each case. Further, the MIC90 with Fonsecaea [1], in the assay on Fonsecaea pedrosoi, against Fonsecaea monophora and with Fonsecaea [2] was 2 µg/mL (≈ 2.16 µM) throughout.
`CC[C@H](C)C[C@H](C)CCCCCCCCC(=O)N[C@H]1C[C@@H](O)[C@@H](NCCN)NC(=O)[C@@H]2[C@@H](O)CCN2C(=O)[C@H]([C@H](O)CCN)NC(=O)[C@H]([C@H](O)[C@@H](O)c2ccc(O)cc2)NC(=O)[C@@H]2C[C@@H](O)CN2C(=O)[C@H]([C@@H](C)O)NC1=O` [CASPOFUNGIN]: the MIC50 in the assay on Fonsecaea [1] came out at 2 µg/mL (≈ 1.83 µM); against Fonsecaea pedrosoi, 4 µg/mL (≈ 3.66 µM); against Fonsecaea monophora, 2 µg/mL (≈ 1.83 µM); against Fonsecaea [2], 2 µg/mL (≈ 1.83 µM). The MIC90 came to 2 µg/mL (≈ 1.83 µM) in the assay with Fonsecaea [1], 4 µg/mL (≈ 3.66 µM) against Fonsecaea pedrosoi, 2 µg/mL (≈ 1.83 µM) against Fonsecaea monophora and 4 µg/mL (≈ 3.66 µM) in the assay with Fonsecaea [2]. This molecule returned an MIC in the assay on Fonsecaea [2] of 2 µg/mL (≈ 1.83 µM).
Turning to `CCC(C)n1ncn(-c2ccc(N3CCN(c4ccc(OCC5COC(Cn6cncn6)(c6ccc(Cl)cc6Cl)O5)cc4)CC3)cc2)c1=O` (configuration not stated) [ITRACONAZOLE], the MIC50 was determined as 0.063 µg/mL (≈ 0.0893 µM) in the assay with Fonsecaea [1], 0.063 µg/mL (≈ 0.0893 µM) with Fonsecaea pedrosoi, 0.063 µg/mL (≈ 0.0893 µM) against Fonsecaea monophora and 0.125 µg/mL (≈ 0.177 µM) against Fonsecaea [2]. The MIC90 turned out to be 0.125 µg/mL (≈ 0.177 µM) in the assay on Fonsecaea [1], 0.125 µg/mL (≈ 0.177 µM) in the assay on Fonsecaea pedrosoi, 0.125 µg/mL (≈ 0.177 µM) against Fonsecaea monophora and 0.25 µg/mL (≈ 0.354 µM) with Fonsecaea [2].
Take `C[C@@H](c1nc(-c2ccc(C#N)cc2)cs1)[C@](O)(Cn1cncn1)c1cc(F)ccc1F` [ISAVUCONAZOLE]: the MIC50 with Fonsecaea [1] was 0.25 µg/mL (≈ 0.571 µM); in the assay on Fonsecaea pedrosoi it was 0.25 µg/mL (≈ 0.571 µM); with Fonsecaea monophora it was 0.125 µg/mL (≈ 0.286 µM); with Fonsecaea [2] it was 0.125 µg/mL (≈ 0.286 µM). Besides, the MIC90 was determined as 0.25 µg/mL (≈ 0.571 µM) in the assay on Fonsecaea [1], 0.25 µg/mL (≈ 0.571 µM) against Fonsecaea pedrosoi, 0.25 µg/mL (≈ 0.571 µM) in the assay on Fonsecaea monophora and 0.5 µg/mL (≈ 1.14 µM) in the assay with Fonsecaea [2].
With `OC(Cn1cncn1)(Cn1cncn1)c1ccc(F)cc1F` [FLUCONAZOLE], the MIC50 with Fonsecaea [1] came to 16 µg/mL (≈ 52.2 µM); in the assay with Fonsecaea pedrosoi it was 32 µg/mL (≈ 104 µM); in the assay with Fonsecaea monophora, 16 µg/mL (≈ 52.2 µM); against Fonsecaea [2], 16 µg/mL (≈ 52.2 µM). Besides, the MIC90 in the assay on Fonsecaea [1], with Fonsecaea pedrosoi, with Fonsecaea monophora and in the assay on Fonsecaea [2] was 32 µg/mL (≈ 104 µM) in each case. In the assay on Fonsecaea [2], this molecule yielded an MIC of 16 µg/mL (≈ 52.2 µM).
With `CCCCCOc1ccc(-c2ccc(-c3ccc(C(=O)N[C@H]4C[C@@H](O)[C@@H](O)NC(=O)[C@@H]5[C@@H](O)[C@@H](C)CN5C(=O)[C@H]([C@@H](C)O)NC(=O)[C@H]([C@H](O)[C@@H](O)c5ccc(O)cc5)NC(=O)[C@@H]5C[C@@H](O)CN5C(=O)[C@H]([C@@H](C)O)NC4=O)cc3)cc2)cc1` [ANIDULAFUNGIN] ({pTerphenylCO(4''-OnC5H11)}-[Orn(4R-OH,5R-OH)]T[Hyp][hTyr(3S-OH,4S-OH)]T[Pro(3S-OH,4S-Me)]; lactam 1-C), in the assay on Fonsecaea pedrosoi, the MIC50 was 8 µg/mL (≈ 7.02 µM) and the MIC90 was 8 µg/mL (≈ 7.02 µM). In the assay with Fonsecaea monophora, this molecule registered an MIC50 of 4 µg/mL (≈ 3.51 µM) and an MIC90 of 8 µg/mL (≈ 7.02 µM). In the assay with Fonsecaea [2], this molecule showed an MIC of 2 µg/mL (≈ 1.75 µM), an MIC50 of 2 µg/mL (≈ 1.75 µM) and an MIC90 of 8 µg/mL (≈ 7.02 µM).

Broadly, the MIC50 is an inhibitory concentration at the 50% level, which refers to growth in some studies and to a panel of isolates in others. A high value points to weaker potency. As a reminder, the MIC90 is the lowest concentration that inhibits either 90% of growth or 90% of the strains tested, depending on the study. What is called MIC is the lowest concentration that inhibits growth of the organism.
